Results gathered from unrelated publications.
Protocols differ between the studies behind these lines.
Target: Acetylcholinesterase (ACHE, Homo sapiens, UniProt P22303)
Observed: enzyme activity
Action: inhibitor

C=CCn1c2cc(OC(=O)CCCCN3CCN(Cc4cccc(F)c4)CC3)ccc2c2ccnc(C)c21 has an IC50 of 106 nM (Ellman).
With C#CCNc1nc(NCCCCC2CCN(Cc3ccccc3)CC2)c(C#N)cc1C#N the IC50 was 2.9 nM (Ellman).
For CN1CCN(CCCCOc2ccc3occc(=O)c3c2)CC1, the IC50 was 6430 nM (Ellman; pH 7.4).
For c1cc(CN2CCCCC2)cc(OCCCNc2nc3ccccc3s2)c1, the IC50 was 22600 nM.
The IC50 of CNC(=O)Oc1cccc2c1OC(C)(C)O2 is reported as 182 nM (Ellman).
For c1ccc2c(c1)[I+]c1ccccc1-2, the IC50 was 16100 nM.
With C=CCn1c2cc(OC(=O)CCCN3CCN(Cc4ccccc4)CC3)ccc2c2ccnc(C)c21 the IC50 was 49.7 nM (Ellman).
CN1CCN(CCOc2ccc3occc(=O)c3c2)CC1 has an IC50 of 72900 nM (Ellman; pH 7.4).
The IC50 of C=CCn1c2cc(OC(=O)CCCCN3CCN(Cc4ccc(C(F)(F)F)cc4)CC3)ccc2c2ccnc(C)c21 is reported as 122 nM (Ellman).
The IC50 of Cc1ccc(S(=O)(=O)n2cc(Br)c(=O)[nH]c2=O)cc1 is reported as 88 nM (Ellman).
C=CCn1c2cc(OC(=O)CCCCCCN3CCN(Cc4ccccc4)CC3)ccc2c2ccnc(C)c21 gave an IC50 of 286 nM (Ellman).
The IC50 of O=c1[nH]cc(Br)c(=O)[nH]1 is reported as 151 nM (Ellman).
For C#CCN(C)c1nc(NCCCC2CCN(Cc3ccccc3)CC2)c(C#N)cc1C#N, the IC50 was 26.3 nM (Ellman).
The IC50 of COc1ncccc1-c1cnn2ccc(N3CCN(C(=O)OC(C)C)CC3)nc12 is reported as over 60000 nM.
Cn1ccc(=O)n(C)c1=O gave an IC50 of 388 nM (Ellman).
For C=CCn1c2cc(OC(=O)CCCCN3CCN(Cc4ccccc4C)CC3)ccc2c2ccnc(C)c21, the IC50 was 15.7 nM (Ellman).
CC[n+]1c(-c2ccccc2)c2cc(N)ccc2c2ccc(N)cc21 gave an IC50 of 22900 nM (Ellman).
The IC50 of C=CCn1c2cc(OC(=O)CCCCN3CCN(Cc4ccccc4)CC3)ccc2c2ccnc(C)c21 is reported as 58.8 nM (Ellman).
With O=c1[nH]cc(CO)c(=O)[nH]1 the IC50 was 205 nM (Ellman).
The IC50 of CNC(=O)Oc1cccc2ccccc12 is reported as 2780 nM (Ellman).
For CC(=O)O[C@H]1C[C@@H]2CC[C@@H]3[C@H](CC[C@@]4(C)[C@H]3C[C@H]([N+]3(C)CCCCC3)[C@@H]4OC(C)=O)[C@@]2(C)C[C@@H]1N1CCCCC1, the IC50 was 16500 nM.
C=CCn1c2cc(OC(=O)CCCCN3CCN(Cc4ccccc4C(F)(F)F)CC3)ccc2c2ccnc(C)c21 gave an IC50 of 48.4 nM (Ellman).
With COc1cc2c3cc1Oc1cc(ccc1O)C[C@@H]1c4c(cc(OC)c(O)c4Oc4ccc(cc4)C[C@@H]3N(C)CC2)CC[N+]1(C)C the IC50 was 57600 nM (Ellman).
